# Assay results reported in ChEMBL document CHEMBL1123888, “Aldosterone antagonists. 2. Synthesis and biological activities of 11,12-dehydropregnane derivatives” (J Med Chem, 1987).
# Calls of active or inactive are those of the source. The calls are words filed in the database; no cut-off is given here.
# Legend:
# [1] = molecular target: T1, Mineralocorticoid receptor (Rattus norvegicus) (UniProt P22199); assay: Relative binding affinity to the rat mineralocorticoid receptor determined in rat renal cytosol using [3]Ald as ligand
# T1 sequence (whole entry): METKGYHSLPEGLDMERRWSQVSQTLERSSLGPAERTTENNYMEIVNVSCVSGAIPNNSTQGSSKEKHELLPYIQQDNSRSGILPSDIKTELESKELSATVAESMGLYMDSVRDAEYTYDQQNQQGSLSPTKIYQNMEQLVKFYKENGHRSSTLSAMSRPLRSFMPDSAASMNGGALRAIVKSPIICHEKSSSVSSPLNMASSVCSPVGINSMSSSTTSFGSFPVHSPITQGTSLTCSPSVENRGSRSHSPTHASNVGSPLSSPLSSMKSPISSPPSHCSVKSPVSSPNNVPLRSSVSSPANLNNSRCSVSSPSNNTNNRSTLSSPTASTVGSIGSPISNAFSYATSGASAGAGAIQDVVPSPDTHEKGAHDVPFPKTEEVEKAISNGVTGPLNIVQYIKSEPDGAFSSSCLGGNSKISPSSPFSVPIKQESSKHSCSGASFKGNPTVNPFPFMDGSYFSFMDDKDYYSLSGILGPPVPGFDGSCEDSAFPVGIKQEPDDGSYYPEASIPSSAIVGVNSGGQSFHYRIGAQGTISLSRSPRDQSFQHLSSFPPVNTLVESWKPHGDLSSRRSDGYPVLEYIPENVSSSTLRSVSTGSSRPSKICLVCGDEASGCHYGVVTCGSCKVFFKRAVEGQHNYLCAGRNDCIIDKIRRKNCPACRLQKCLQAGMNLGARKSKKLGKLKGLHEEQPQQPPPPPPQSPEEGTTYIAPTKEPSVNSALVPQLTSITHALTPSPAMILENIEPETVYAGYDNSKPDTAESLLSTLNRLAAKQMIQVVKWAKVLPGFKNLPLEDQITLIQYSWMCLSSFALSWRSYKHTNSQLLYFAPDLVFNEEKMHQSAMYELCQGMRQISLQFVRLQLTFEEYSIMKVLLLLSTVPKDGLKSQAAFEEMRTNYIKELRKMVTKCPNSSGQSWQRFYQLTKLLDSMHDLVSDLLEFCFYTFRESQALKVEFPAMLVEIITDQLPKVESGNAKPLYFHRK
# Method in brief: (§1)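 Renal cytosol came from male Sprague-Dawley rats (4-8 weeks) adrenalectomized bilaterally 1 or 2 days earlier. It was incubated with various competitor concentrations and about 1 nM [3H]Ald for 42-48 h at 0 °C or 100-120 min at 25 °C. Bound and free steroid were separated by DCC.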
# [2] = molecular target: T1, Mineralocorticoid receptor (Rattus norvegicus); assay: Relative binding affinity against mineralocorticoid receptor determined in rat renal cytosol using [3]Ald as ligand; method in brief: as §1
# Rattus norvegicus = organism: Rattus norvegicus; assay: Displacement of [3H]promegestone from progestin receptor of rat uterine cytosol at 0 degree Centigrade
# Method in brief: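 Uteri from estradiol-primed rats supplied the cytosol. It was incubated with various competitor concentrations and about 1 nM [3H]promegestone for 16-20 h at 0 °C. Bound and free steroid were separated by DCC. RBA (progesterone = 100%) = 100 × ratio of the 50%-inhibition concentrations of standard and competitor.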
# [3] = molecular target: T1, Mineralocorticoid receptor (Rattus norvegicus); assay: Antagonist activity against Mineralocorticoid receptor after subcutaneous administration in Male Sprague Dawley rats; (+) =positive; type: functional, organism-based; settings: filed as antagonist
# Method in brief: (§2)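 Male rats were bilaterally adrenalectomized (bioassay modified from Kagawa). Ald (1 µg/kg) was given sc, immediately followed by test compound in sesame oil sc or orally. Urine was collected from 2 to 6 h after steroid. Potency came from the urinary Na/K ratio of sample versus control, with 95% confidence limits.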
# [4] = molecular target: T1, Mineralocorticoid receptor (Rattus norvegicus); assay: Antagonist activity against Mineralocorticoid receptor was determined after subcutaneous administration in Male Sprague Dawley rats; type: functional, organism-based; method in brief: as §2
# [5] = molecular target: T1, Mineralocorticoid receptor (Rattus norvegicus); assay: Antagonist activity against Mineralocorticoid receptor after oral administration in Male Sprague Dawley rats; (+) =positive; type: functional, organism-based; settings: filed as antagonist; method in brief: as §2
# [6] = molecular target: T2, Progesterone receptor (Rattus norvegicus) (UniProt Q63449); assay: Relative binding affinity against progesterone receptor determined in rat […] cytosol using [3H]DHT as ligand
# T2 sequence (whole entry): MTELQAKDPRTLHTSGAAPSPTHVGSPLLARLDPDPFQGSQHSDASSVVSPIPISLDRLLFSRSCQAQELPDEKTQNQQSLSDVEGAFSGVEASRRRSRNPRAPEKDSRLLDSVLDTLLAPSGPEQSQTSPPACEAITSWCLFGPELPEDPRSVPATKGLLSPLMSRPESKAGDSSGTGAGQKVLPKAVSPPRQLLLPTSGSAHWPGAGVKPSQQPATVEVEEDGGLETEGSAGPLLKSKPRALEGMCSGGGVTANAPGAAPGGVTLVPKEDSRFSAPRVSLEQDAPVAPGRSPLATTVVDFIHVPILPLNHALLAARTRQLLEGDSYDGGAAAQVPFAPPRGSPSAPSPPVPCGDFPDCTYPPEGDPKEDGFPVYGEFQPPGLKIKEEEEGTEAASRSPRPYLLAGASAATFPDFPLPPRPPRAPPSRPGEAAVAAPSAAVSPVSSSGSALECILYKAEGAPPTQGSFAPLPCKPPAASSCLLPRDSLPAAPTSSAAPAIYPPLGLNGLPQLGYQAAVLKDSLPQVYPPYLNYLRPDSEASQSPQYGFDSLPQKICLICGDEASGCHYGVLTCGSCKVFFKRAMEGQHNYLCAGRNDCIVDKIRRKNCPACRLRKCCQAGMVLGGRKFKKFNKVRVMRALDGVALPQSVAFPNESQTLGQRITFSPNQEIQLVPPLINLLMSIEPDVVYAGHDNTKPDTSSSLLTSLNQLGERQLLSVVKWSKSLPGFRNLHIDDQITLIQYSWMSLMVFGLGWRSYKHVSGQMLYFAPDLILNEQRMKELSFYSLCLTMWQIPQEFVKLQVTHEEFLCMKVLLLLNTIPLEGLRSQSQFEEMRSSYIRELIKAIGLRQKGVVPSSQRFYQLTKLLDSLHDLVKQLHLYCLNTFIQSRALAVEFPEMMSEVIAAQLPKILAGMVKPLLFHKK
# [7] = molecular target: T1, Mineralocorticoid receptor (Rattus norvegicus); assay: Relative anti-mineralocorticoid potency compared to Spironolactone after oral administration; type: functional, organism-based; method in brief: as §2
# [8] = molecular target: T1, Mineralocorticoid receptor (Rattus norvegicus); assay: Antagonist activity against Mineralocorticoid receptor after po administration in Male Sprague Dawley rats; (-) = negative; type: functional, organism-based; method in brief: as §2
# [9] = molecular target: T1, Mineralocorticoid receptor (Rattus norvegicus); assay: Relative binding affinity against Mineralocorticoid receptor in Male Sprague-Dawley rats; method in brief: as §1
# [10] = molecular target: T1, Mineralocorticoid receptor (Rattus norvegicus); assay: In vivo relative Mineralocorticoid activity in Male Sprague-Dawley rats; type: functional, organism-based
# [11] = molecular target: T1, Mineralocorticoid receptor (Rattus norvegicus); assay: Displacement of [3]Aldosterone from mineralocorticoid receptor of rat renal cytosol at 0 degree Centigrade; method in brief: as §1
# [12] = molecular target: T3, Androgen receptor (Rattus norvegicus) (UniProt P15207); assay: Relative binding affinity against Androgen receptor in Male Sprague-Dawley rats
# T3 sequence (whole entry): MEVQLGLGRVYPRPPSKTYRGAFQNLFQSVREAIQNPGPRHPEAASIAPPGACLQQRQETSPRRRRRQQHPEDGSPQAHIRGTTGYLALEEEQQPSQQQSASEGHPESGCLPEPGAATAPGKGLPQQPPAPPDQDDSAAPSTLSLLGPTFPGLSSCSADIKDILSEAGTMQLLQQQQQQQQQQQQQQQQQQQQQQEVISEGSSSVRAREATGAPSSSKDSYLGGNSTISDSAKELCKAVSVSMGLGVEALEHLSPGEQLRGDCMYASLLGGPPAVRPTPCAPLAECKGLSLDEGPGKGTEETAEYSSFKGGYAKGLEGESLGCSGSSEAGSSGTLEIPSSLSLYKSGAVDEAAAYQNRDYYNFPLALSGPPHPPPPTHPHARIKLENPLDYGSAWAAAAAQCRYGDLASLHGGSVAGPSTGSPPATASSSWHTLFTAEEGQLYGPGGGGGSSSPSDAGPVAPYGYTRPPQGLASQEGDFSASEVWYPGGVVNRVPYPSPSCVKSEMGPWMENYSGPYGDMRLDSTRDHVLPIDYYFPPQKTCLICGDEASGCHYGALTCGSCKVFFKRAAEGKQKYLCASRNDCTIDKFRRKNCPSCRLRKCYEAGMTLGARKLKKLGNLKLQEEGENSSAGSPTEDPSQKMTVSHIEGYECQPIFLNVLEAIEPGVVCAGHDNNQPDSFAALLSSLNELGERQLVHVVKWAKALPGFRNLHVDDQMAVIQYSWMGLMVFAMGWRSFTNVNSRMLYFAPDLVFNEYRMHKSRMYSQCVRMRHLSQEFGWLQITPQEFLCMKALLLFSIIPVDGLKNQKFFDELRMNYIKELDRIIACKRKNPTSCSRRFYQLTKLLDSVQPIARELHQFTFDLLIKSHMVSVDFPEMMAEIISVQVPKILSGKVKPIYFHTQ
# Method in brief: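 Rat ventral prostate cytosol from 4-8-week-old rats castrated 1 day earlier. Incubated with various competitor concentrations and about 1 nM [3H]DHT or [3H]methyltrienolone for 16-20 h at 0 °C. Bound and free steroid separated by dextran-coated charcoal.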
# [13] = molecular target: T3, Androgen receptor (Rattus norvegicus); assay: In vivo relative androgenic activity in Male Sprague-Dawley rats; type: functional, organism-based
# [14] = molecular target: T1, Mineralocorticoid receptor (Rattus norvegicus); assay: Antagonist activity against Mineralocorticoid receptor after oral administration in Male Sprague Dawley rats; (-) = negative; type: functional, organism-based; method in brief: as §2
SMILES,RBA [1] [%],RBA [2] [%],Activity [3],Activity [4],RBA [6] [%],other results
CC(=O)S[C@@H]1CC2=CC(=O)CC[C@]2(C)[C@H]2CC[C@@]3(C)[C@@H](CC[C@@]34CCC(=O)O4)[C@H]12,15,3.2,Antagonist,inactive,–,RBA (Rattus norvegicus): 2.6%; Activity [5]: Antagonist
CC(=O)S[C@@H]1CC2=CC(=O)CCC2(C)C2C=CC3(C)C(C4CC4[C@@]34CCC(=O)O4)C21 (stereo not given in full),> 1000,370,–,inactive,89,–
CC(=O)S[C@@H]1CC2=CC(=O)C=CC2(C)C2C=CC3(C)C(CC[C@@]34CCC(=O)O4)C21 (stereo not given in full),71,23,Antagonist,inactive,3.9,Relative potency [7]: 0.77; Activity [5]: Antagonist
CC(C)(C)C(=O)S[C@@H]1CC2=CC(=O)C=CC2(C)C2C=CC3(C)C(CC[C@@]34CCC(=O)O4)C21 (stereo not given in full),530,1000,Antagonist,–,18,Activity [8]: inactive; Activity [5]: Antagonist
CC12CCC(=O)C=C1CCC1C2C=CC2(C)C(C(=O)CO)CCC12 (stereo not given),–,–,–,–,–,relative binding affinity (RBA) [9]: 150; Relative activity [10]: 1
CC12CCC(=O)C=C1C1CC1C1C2C=CC2(C)C1C1CC1[C@@]21CCC(=O)O1 (stereo not given in full),760,–,–,inactive,–,RBA (Rattus norvegicus): 540%; RBA [11]: 300%
CC12CCC(=O)C=C1CCC1C2C=CC2(C)C(O)CCC12 (stereo not given),–,–,–,–,–,relative binding affinity (RBA) [12]: 120; Relative activity [13]: 0.7
CC12C=CC(=O)C=C1[C@H]1C[C@H]1C1C2C=CC2(C)C1CC[C@@]21CCC(=O)O1 (stereo not given in full),48,32,Antagonist,–,1.9,Relative potency [7]: 1.31; Activity [14]: inactive; Activity [8]: inactive
C[C@]12CCC(=O)C=C1C=C[C@@H]1[C@@H]2CC[C@@]2(C)[C@H]1CC[C@@]21CCC(=O)O1,2.9,1.7,Antagonist,–,–,Activity [14]: inactive
C[C@]12CCC(=O)C=C1CC[C@@H]1[C@@H]2[C@H]2C[C@]3(CO2)[C@@H](C(=O)CO)CC[C@@H]13,–,–,–,–,–,relative binding affinity (RBA) [9]: 50
CC12C=CC(=O)C=C1CCC1C2C=CC2(C)C1C1CC1[C@@]21CCC(=O)O1 (stereo not given in full),440,220,–,–,–,–
